Data set [1] concerns the target T1, NPR-B receptor on NIH3T3 cells (Mus musculus, UniProt Q6VVW5).
T1 sequence (Q6VVW5 23-1047 limits assumed): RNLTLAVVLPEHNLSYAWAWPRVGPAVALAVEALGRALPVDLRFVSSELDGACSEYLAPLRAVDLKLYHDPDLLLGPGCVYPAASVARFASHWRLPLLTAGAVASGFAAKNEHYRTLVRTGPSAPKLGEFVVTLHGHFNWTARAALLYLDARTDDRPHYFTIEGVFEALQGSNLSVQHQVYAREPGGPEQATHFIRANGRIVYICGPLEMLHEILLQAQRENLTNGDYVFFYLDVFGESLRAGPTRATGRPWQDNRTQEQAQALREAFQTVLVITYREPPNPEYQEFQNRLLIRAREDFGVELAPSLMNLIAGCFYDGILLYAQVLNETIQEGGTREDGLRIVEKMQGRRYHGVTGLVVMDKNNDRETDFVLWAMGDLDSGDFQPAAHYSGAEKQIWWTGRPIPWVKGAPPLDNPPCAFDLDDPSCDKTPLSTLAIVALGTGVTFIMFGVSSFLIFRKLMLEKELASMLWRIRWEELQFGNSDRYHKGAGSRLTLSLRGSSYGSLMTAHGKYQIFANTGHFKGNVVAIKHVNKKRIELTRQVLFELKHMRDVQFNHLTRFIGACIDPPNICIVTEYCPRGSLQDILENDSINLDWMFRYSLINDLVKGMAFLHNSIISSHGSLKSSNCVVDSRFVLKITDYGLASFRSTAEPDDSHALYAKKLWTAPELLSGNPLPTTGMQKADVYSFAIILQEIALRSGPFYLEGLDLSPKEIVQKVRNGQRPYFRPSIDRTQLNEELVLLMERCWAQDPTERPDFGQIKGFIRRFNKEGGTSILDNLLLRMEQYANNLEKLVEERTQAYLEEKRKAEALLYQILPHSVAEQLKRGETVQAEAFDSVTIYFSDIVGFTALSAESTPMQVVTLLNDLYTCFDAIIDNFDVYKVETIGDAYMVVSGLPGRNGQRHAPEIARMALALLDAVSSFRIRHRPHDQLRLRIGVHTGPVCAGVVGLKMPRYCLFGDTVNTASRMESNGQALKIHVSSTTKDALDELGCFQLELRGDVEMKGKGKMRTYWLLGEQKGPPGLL
The data set is described as follows: 3T3 cell NPR-B guanylate cyclase assay. The data set is classed as cell-based.

The subject of a further data set is mice. Conditions: 70 nmol/kg; cited from earlier work.
The subject of data set [2] is 3-wk-old FVB/nJ male mice. Kind of data set: Growth. It is filed as in vivo, mouse. The settings on record: QD 70 nmol/kg SC, 5 wk, n = 6. In short, it runs like this: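 Wild-type male FVB/nJ mice, 3 wk old, groups of 6, were given SC injections once daily of 70 nmol/kg peptide or vehicle for 5 wk. Total body length was nasoanal plus tail length, measured in anesthetized mice positioned with head extended, nose on a horizontal guideline and tail straight. Length change over the period was compared with the vehicle group.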

For a further data set, the system named is monkeys. Conditions: 12 nmol/kg; cited from earlier work.
For data set [3] the following is noted: monkeys, 12 nmol/kg; cited from earlier work.
Data set [4] in a line: Body weight of treated mice. It is filed as in vivo, mouse. The settings on record: 3-wk-old FVB/nJ male mice, various regimens. The procedure, abridged:
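Wild-type male FVB/nJ mice, 3 wk old, about 15 g. Groups received one of: vehicle, daily SC 70 nmol/kg peptide, or microsphere-conjugated peptide. Conjugate dosing was weekly, biweekly or a single dose, either as constant nmol per mouse or as µmol/kg by body weight. Body weights of treated and untreated animals were followed over the study.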

The conditions of data set [5]: literature value; cited from earlier work.
The conditions of data set [6]: mice, QD 70-nmol/kg dose; cited from earlier work.
The subject of another data set is children with ACH. Conditions: once daily 15 μg/kg SC; cited from earlier work.
Data set [7] in a line: In vitro degradation at pH 7.4, 37 °C, HPLC analysis. It is filed as physicochemical.
Data set [8] concerns the target T1, NPR-B receptor on NIH3T3 cells. The settings on record: read-out: EC50, reported; literature values; cited from earlier work.

The EC50 is the concentration needed to bring the measured effect to its halfway point. By Cmax is commonly meant the peak of the concentration-time curve.

Molecules are shown by their SMILES. Read-outs that look alike come from different tables or passages of the source.

As for `CC[C@H](C)[C@@H]1NC(=O)[C@H](CCCNC(=N)N)NC(=O)[C@H](CC(=O)O)NC(=O)[C@H](CC(C)C)NC(=O)[C@H](CCCCN)NC(=O)[C@H](CC(C)C)NC(=O)CNC(=O)[C@H](Cc2ccccc2)NC(=O)[C@@H](NC(=O)CNC(=O)[C@H](CCCCN)NC(=O)[C@H](CO)NC(=O)[C@H](CC(C)C)NC(=O)CNC(=O)[C@H](CCCCN)NC(=O)[C@H](CCCCN)NC(=O)[C@H](CC(N)=O)NC(=O)[C@H](C)NC(=O)CNC(=O)[C@H](CCCCN)NC(=O)[C@H](Cc2ccc(O)cc2)NC(=O)[C@H](CCCCN)NC(=O)[C@H](CCCNC(=N)N)NC(=O)[C@H](C)NC(=O)[C@H](CC(N)=O)NC(=O)[C@@H]2CCCN2C(=O)[C@H](Cc2c[nH]cn2)NC(=O)[C@H](CCC(=O)O)NC(=O)[C@H](CCC(N)=O)NC(=O)CNC(=O)[C@@H]2CCCN2)CSSC[C@@H](C(=O)O)NC(=O)CNC(=O)[C@H](CC(C)C)NC(=O)CNC(=O)[C@H](CO)NC(=O)[C@H](CCSC)NC(=O)[C@H](CO)NC(=O)CNC1=O` [vosoritide], the EC50 in data set [1] is 11 nM; in data set [8] it was 4.9 nM. The “blood pressure and heart rate” value in the data set with mice is “acute decreases in blood pressure and increases in heart rate within acceptable limits”. In data set [2], the “growth (TBL) exceeding that of the vehicle control group at study end” value was 100%. Further, the “systemic BP or HR” value with monkeys is given as “no changes in systemic BP or HR”. The figures for the Cmax in data set [3], in data set [5] and in data set [6] were about 10 nM, about 5 nM and 200 nM, respectively. In data set [4], the “body weights of treated versus untreated mice” value is “no difference”. Also, in the data set on children with ACH, the annualized growth velocity result is “sustained increase in the annualized growth velocity”. Besides, the side effect profile result in the data set with children with ACH is recorded as “mild side effect profile”. Also, in data set [7] (100 µM, 10 mM sodium phosphate, 0.13 M NaCl, pH 7.4, 37 °C, HPLC), the “degradation t1/2” value was about 170 h. For the same compound, in data set [7] (physiological pH and temperature), the t1/2 for degradation is at most 1 wk.

The values above are taken from paper PMC9335275 (Proceedings of the National Academy of Sciences of the …, 2022).
